Assay results from different studies.
Lines come from different studies, so protocols differ.
Sample: plasma

CO[C@H]1CC[C@H](N2C(=O)CNc3ncc(-c4ccc(C(C)(C)O)nc4)nc32)CC1  Vd/F (human; oral, 30 mg, patients): 195 L
CCNCCCNC/C=C\CNCCCNCC  Vd (human; intravenous, 150 mg, patients, infusion): 1.55 L/kg
CC(C)(Sc1ccncc1-c1ccc(C#N)c2ccccc12)C(=O)O  Vd/F (male human; oral, 5 mg, single dose, fasted, healthy volunteers): 419 L
Cc1cc(Nc2cc(N3CCN(C)CC3)nc(/C=C/c3ccccc3)n2)n[nH]1  Vd/F (human; oral, 120 mg/m², patients): 2440 L
C[C@@]1(c2cc(NC(=O)c3ccc(C#N)cn3)ccc2F)C=CSC(N)=N1  Vd/F (human; oral, 90 mg, single dose): 240 L
COc1ccc([C@@H]2CN(C(=O)[C@@H](O)CO)C[C@@]2(C)[C@@H](C)O)cc1OC1CN(c2ccc(C)cn2)C1  Vd/F (human; oral, 40 mg, single dose, healthy volunteers): 77.7 L
c1cnc2ccc(Nc3nc(NC4CC4)c4nc[nH]c4n3)cc2c1  Vd/F (human; oral, 50 mg/m², patients): 597 L
COc1cc(C(=O)NC2CCN(C)CC2)c(F)cc1Nc1ncc(C(F)(F)F)c(Oc2cccc3c2C(=O)N(C)C3)n1  Vd/F (human; oral, 10 mg, multiple doses, once daily, patients): 776 L
